The nature of series [1]: Partition coefficient (logP). It counts as physicochemical. The conditions noted are these: octanol/water. In outline: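 Octanol/water partition coefficient calculated with ChemDraw, not measured.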
Series [2] can be described thus: Apparent half life period in PBS buffer. In kind it is ADME. The procedure, abridged: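 Half-life by chemiluminescence at 37 °C. Diazeniumdiolate in 10 mM NaOH (or, if water-insoluble, in THF or NaOH/MeOH), 25–100 µL, injected into 3 mL deoxygenated 100 mM phosphate buffer pH 7.4 with 137 mM NaCl and 2.7 mM KCl. NO released, removed by nitrogen purge, read every 0.25 s to baseline. Half-life = time to release half of total possible NO.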

From ChEMBL document CHEMBL1144905, “More lipophilic dialkyldiamine-based diazeniumdiolates: synthesis, characterization, and application in preparing thromboresistant nitric oxide release polymeric coatings” (J Med Chem, 2003) come the findings set out here.

As to `CCCCCCNCCCCCCN(CCCCCC)/[N+]([O-])=N/O`, in series [1], the logP (commonly the decadic logarithm of the partition coefficient of the neutral form, usually between octanol and water) turned out to be 6.26.
Consider `CCCCCNCCCCCCN(CCCCC)/[N+]([O-])=N/O`, for which the half-life (as a rule, the time needed for the level to fall by half in the phase considered) in series [2] was 4.65 min. In series [1], the logP stood at 5.21.
For `CNCCCCCCN(C)/[N+]([O-])=N/O` the same measures were 1.12 min and 0.97.
For `CCNCCCCCCN(CC)/[N+]([O-])=N/O` the same measures were 5.78 min and 2.03.
With `CCCCNCCCCCCN(CCCC)/[N+]([O-])=N/O`, the half-life in series [2] is 4.95 min. Moreover, the logP in series [1] came to 4.15.
For `CCCNCCCCCCN(CCC)/[N+]([O-])=N/O` the same measures were 5.32 min and 3.09.
